Measurements gathered from unrelated publications.
Protocols differ between the studies behind these lines.
USP51: Ubiquitin carboxyl-terminal hydrolase 51 (USP51, Homo sapiens, UniProt Q70EK9)
CASP3: Caspase-3 (CASP3, Homo sapiens, UniProt P42574)
PDE10A: cAMP and cAMP-inhibited cGMP 3',5'-cyclic phosphodiesterase 10A (PDE10A, Homo sapiens, UniProt Q9Y233)

Compound | target | read-out | action | method | tested at | inhibition [%]
O=C1CCC[C@@H]2[C@H]3CCCN4CCC[C@H](CN12)[C@@H]34 | USP51 | enzyme activity | inhibitor | – | 5 µM | 0
CC(=O)N[C@@H](CC(=O)O)C(=O)N[C@@H](CC(N)=O)C(=O)N[C@@H](CC(C)C)C(=O)N[C@H](C=O)CC(=O)O | CASP3 | enzyme activity | inhibitor | – | 0.1 µM | 80
O=C(O[C@@H]1Cc2c(O)cc(O)cc2O[C@@H]1c1cc(O)c(O)c(O)c1-c1c([C@H]2Oc3cc(O)cc(O)c3C[C@H]2OC(=O)c2cc(O)c(O)c(O)c2)cc(O)c(O)c1O)c1cc(O)c(O)c(O)c1 | Tyrosine-protein phosphatase non-receptor type 22 (PTPN22, Homo sapiens, UniProt Q9Y2R2) | enzyme activity | inhibitor | fluorescence | 10 µM | 25
O=C(Nc1cccnn1)N1CCN([C@@H]2CCOc3cc(C(F)(F)F)ccc32)CC1 | Melanin-concentrating hormone receptor 1 (MCHR1, Homo sapiens, UniProt Q99705) | cell-free assay | – | – | 20 µM | -13
C[C@@H]1CC[C@H]2[C@@H](C)C(=O)O[C@@H]3O[C@@]4(C)CC[C@@H]1[C@]32OO4 | USP51 | enzyme activity | inhibitor | – | 5 µM | 17
c1ccc(C(NCCNC(c2ccccc2)c2ccccc2)c2ccccc2)cc1 | PDE10A | enzyme activity | inhibitor | – | 10 µM | 0
C#Cc1n[nH]c2c(-c3cn([C@@H](C)c4ccccc4)c(=O)[nH]c3=O)cc(F)cc12 | DNA-dependent protein kinase catalytic subunit (PRKDC, Homo sapiens, UniProt P78527) | enzyme activity | inhibitor | – | 0.1 µM | -1.6
Cc1ncc(C)n2nc(/C=C/c3nc(N4CCCC4)cc(N4CCOCC4)n3)nc12 | Peroxisome proliferator-activated receptor gamma (PPARG, Homo sapiens, UniProt P37231) | ligand displacement | – | – | 10 µM | 3
C[C@H]1C(=O)O[C@@H]2CCN3CC=C(COC(=O)[C@](C)(O)[C@]1(C)O)[C@H]23 | USP51 | enzyme activity | inhibitor | – | 5 µM | 42
COCc1c(-c2cc3cc(C)cc(OC)c3s2)c2c(N)ncnn2c1CN1CCNC(=O)C1 | Growth hormone secretagogue receptor type 1 (GHSR, Homo sapiens, UniProt Q92847) | ligand displacement | – | radioligand | 10 µM | 11
CC[C@@]1(O)C(=O)OCc2c1cc1n(c2=O)Cc2cc3ccccc3nc2-1 | USP51 | enzyme activity | inhibitor | – | 5 µM | 0
CCOC(=O)c1ccc(OC(=O)CCCCCNC(=N)N)cc1 | CASP3 | enzyme activity | inhibitor | – | 10 µM | 2
Cn1cc(-c2cccc(N3CCc4c(sc5c4CC(C)(C)C5)C3=O)c2CO)cc(Nc2ccncn2)c1=O | Calcium/calmodulin-dependent protein kinase type IV (CAMK4, Homo sapiens, UniProt Q16566) | enzyme activity | inhibitor | – | 1 µM | -5
C#Cc1n[nH]c2c(-c3cn(C(C)c4ccccn4)c(=O)[nH]c3=O)cc(F)cc12 (stereo not shown) | Serine/threonine-protein kinase Chk1 (CHEK1, Homo sapiens, UniProt O14757) | enzyme activity | inhibitor | – | 1 µM | 7
CC[C@H]1[C@@H]2C[C@H]3[C@@H]4N(C)c5ccccc5[C@]45C[C@@H]([C@H]2[C@H]5O)N3[C@@H]1O | USP51 | enzyme activity | inhibitor | – | 5 µM | 26
C[C@H](C(=O)N[C@H]1COc2ccccc2[C@@H]1S(C)(=O)=O)c1ccc(F)cc1 | PDE10A | enzyme activity | inhibitor | – | 10 µM | -4
